{
  "source": "BindingDB's records for doi:10.1021/jm990396t",
  "about": "(Glaxo Wellcome Research and Development, 2000)",
  "note": "pIC50: −log10 of the molar value.",
  "data": [
    {"molecular_target": "Kynurenine 3-monooxygenase (Rattus norvegicus, UniProt O88867)", "sequence (O88867 whole entry)": "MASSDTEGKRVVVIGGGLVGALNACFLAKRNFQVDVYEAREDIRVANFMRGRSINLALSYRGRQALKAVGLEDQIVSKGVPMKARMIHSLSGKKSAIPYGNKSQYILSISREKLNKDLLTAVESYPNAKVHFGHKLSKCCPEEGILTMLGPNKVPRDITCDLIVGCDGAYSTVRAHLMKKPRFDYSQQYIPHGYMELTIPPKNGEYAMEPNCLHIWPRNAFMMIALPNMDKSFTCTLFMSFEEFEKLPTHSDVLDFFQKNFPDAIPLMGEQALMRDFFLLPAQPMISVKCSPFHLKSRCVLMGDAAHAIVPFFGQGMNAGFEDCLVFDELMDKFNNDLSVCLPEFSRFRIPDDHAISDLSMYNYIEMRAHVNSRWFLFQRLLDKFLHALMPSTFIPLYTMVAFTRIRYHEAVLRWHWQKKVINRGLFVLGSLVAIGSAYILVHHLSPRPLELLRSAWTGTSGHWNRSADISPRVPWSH", "experiment": "Inhibition of Kynurenine-3-hydroxylase enzyme isolated from the rat liver", "summary_of_the_method": "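Enzyme source: P2 mitochondrial pellet from rat liver, resuspended in 0.32 M sucrose. Activity measured as ³HOH release from 3-[³H]-L-kynurenine at its K_m concentration, 37 °C, under conditions linear with time and enzyme protein. Five inhibitor concentrations tested. IC50 taken as the mean of at least 2 experiments run in duplicate, with variation <20%.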", "values": [
      {"smiles": "COC(=O)C(=O)CC(=O)c1ccc(Cl)c(Cl)c1", "note": "[4-(3,4-Dichloro-phenyl)-2-hydroxy-4-oxo-but-2-enoic acid methyl ester]", "pIC50": 5.72},
      {"smiles": "COC(=O)C(=O)CC(=O)c1ccc(Br)cc1", "note": "[4-(4-Bromo-phenyl)-2-hydroxy-4-oxo-but-2-enoic acid methyl ester]", "pIC50": 5.72},
      {"smiles": "COC(=O)C(=O)CC(=O)c1cccc(Cl)c1", "note": "[4-(3-Chloro-phenyl)-2-hydroxy-4-oxo-but-2-enoic acid methyl ester]", "pIC50": 5.72},
      {"smiles": "O=C(O)C(=O)CC(=O)c1cccc(Br)c1", "note": "[(Z)-4-(3-Bromo-phenyl)-2-hydroxy-4-oxo-but-2-enoic acid]", "pIC50": 5.77}
    ]}
  ]
}
